The source of these data is PubChem BioAssay.

Calls of active or inactive are those of the source.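 Rule for the calls, unless noted: active = inhibition above 20% together with a positive visual image hit; inconclusive = visual image hit but inhibition not above 20%; inactive = no visual image hit.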

A short description of test [1]: inhibitors of TNFa-induced NFkB p65 translocation, primary screen, imaging, HUVEC, MLSMR starter and 10KST1 sets (AID 438).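 For inhibition: signal is the nuclear over cytoplasmic p65 intensity ratio per well.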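 Note: compound added about 3h40 before a 20 min TNFalpha stimulation.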 The settings on record: HUVEC TNFa-induced p65 nuclear translocation; cell count: measured here: nuclei count (cytotoxicity indicator), at 2.08 µM; inhibition: at 2 µM, stronger effect = higher value, 0% TNFa-plus-vehicle, 100% no-TNFa wells.
Test [2] is described as follows: inhibitors of mutant huntingtin aggregation, primary screen, imaging, exon1htt(103Q)mCFP cells, high-content imaging (AID 483;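 active = visual image review flags a hit and inhibition of aggregation exceeds 20%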;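 note: compound exposure lasted 3 days before fixation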;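 for nuclei count: percent of the per-plate median nuclei count of sample wells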). The settings on record: exon1htt(103Q)mCFP cell line, aggregate imaging, at 2 µM; inhibition of aggregation: stronger effect = higher value; nuclei count: measured here: cell count, toxicity.
Test [3] is described as follows: inhibitors of E-selectin induction by TNFa, primary screen, imaging, HUVEC, immunofluorescence, MLSMR starter and 10KST1 sets (AID 487;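 active = visually confirmed hit in the image check and inhibition above 20%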;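 for inhibition: signal is fraction of cell area covered by stained E-selectin grains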;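 for nuclei count: 100% = median nuclei count of all wells on the same plate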). The settings on record: HUVEC TNFalpha-induced E-selectin immunofluorescence imaging, at 2 µM; inhibition: stronger effect = higher value; nuclei count: measured here: cell number, toxicity.
The target in test [4] is Voltage-gated potassium channel subunit beta-2 (Rattus norvegicus) (UniProt P62483). Kind of test: KvBeta enzyme negative modulators, primary screen, biochemical, NADPH fluorescence (AID 622;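 active = fluorescence slope higher than the sample average by over 3 SD, cut at about -0.22 in these data, passing the limit was not always enough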;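 note: slope of raw intensity against log time taken from 70 to 1610 s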). Conditions: recombinant KvBeta, 4-cyanobenzaldehyde reduction, at 10 µM, stronger effect = higher value.
Voltage-gated potassium channel subunit beta-2 (Rattus norvegicus), sequence (P62483 whole entry, looked up): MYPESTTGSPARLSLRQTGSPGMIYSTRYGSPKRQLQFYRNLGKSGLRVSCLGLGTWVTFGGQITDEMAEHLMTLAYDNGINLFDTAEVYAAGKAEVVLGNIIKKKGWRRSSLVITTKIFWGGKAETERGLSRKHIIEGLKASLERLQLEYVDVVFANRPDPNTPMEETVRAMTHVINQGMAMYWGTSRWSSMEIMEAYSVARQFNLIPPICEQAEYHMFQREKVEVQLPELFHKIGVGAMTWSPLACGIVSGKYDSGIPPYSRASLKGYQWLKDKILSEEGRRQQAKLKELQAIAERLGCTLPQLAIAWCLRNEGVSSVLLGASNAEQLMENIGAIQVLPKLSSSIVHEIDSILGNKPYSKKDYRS
The target is the same in test [5]. Description: KvBeta positive modulators, primary screen, biochemical, NADPH fluorescence (AID 623;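 active = NADPH fluorescence slope more negative than the mean of all samples by about 3 SD, 99.7% confidence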;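 note: fluorescence intensity change per second fitted from 20 to 320 s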). Conditions: Recombinant KvBeta, NADPH fluorescence decrease slope, 10 min; at 10 µM; stronger effect = lower value.
In test [6] the target is Muscarinic acetylcholine receptor M4 (Homo sapiens) (UniProt P08173). Kind of test: compounds altering M4/GIRK thallium flux, either direction, primary screen, M4 allosteric agonist project, cell-based, HEK293 M4/GIRK, BTC-AM (AID 625;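 active = fluorescence slope after compound addition differing from the mean of all tested samples at 99.7% confidence, mostly higher but some lower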;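 note: thallium influx through GIRK channels coupled to M4 in HEK293 cells with BTC-AM dye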). Conditions: at 10 µM, actives lie on both sides. In a few lines:
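Material – HEK293 cells with M4 receptor and GIRK channels · Buffer or medium – pH 7.3 thallium assay buffer · Doses – one dose, 10 µM final · Timing – cells overnight at 37 °C, BTC-AM loading 1 h, reads 2 min total · Measured by – kinetic fluorescence with BTC-AM dye · Controls – carbachol and DMSO controls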

The nature of test [7]: inhibitors of Sendai virus-induced IRF3 signaling, primary screen, TLR/RLR signaling modifier project, cell-based, Sendai virus stimulus, luciferase, 10K MLSCN set (AID 602276;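 active = inhibition at or above 50% at 10 µM; inactive = inhibition below 50%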;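 note: firefly luciferase from ISG56 promoter only with Renilla not read in this screen; 0% = Sendai virus plus DMSO and 100% = medium plus DMSO without virus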). Conditions: HEK293 RL24 IRF3 luciferase reporter, at 10 µM, stronger effect = higher value. For orientation: Reporter assays use an easily measured gene product as a stand-in for the process of interest.
Test [8] in a line: inhibitors of poly I:C-induced TLR3 signaling, primary screen, cell-based, poly I:C stimulus, luciferase, 10K MLSCN set (AID 602277;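 active = inhibition of the reporter signal at or above 50%; inactive = inhibition below 50%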). Conditions: HEK293-TLR3 RL24 IRF3 luciferase reporter, at 10 µM, stronger effect = higher value.

Muscarinic acetylcholine receptor M4 (Homo sapiens), sequence (P08173 whole entry, looked up): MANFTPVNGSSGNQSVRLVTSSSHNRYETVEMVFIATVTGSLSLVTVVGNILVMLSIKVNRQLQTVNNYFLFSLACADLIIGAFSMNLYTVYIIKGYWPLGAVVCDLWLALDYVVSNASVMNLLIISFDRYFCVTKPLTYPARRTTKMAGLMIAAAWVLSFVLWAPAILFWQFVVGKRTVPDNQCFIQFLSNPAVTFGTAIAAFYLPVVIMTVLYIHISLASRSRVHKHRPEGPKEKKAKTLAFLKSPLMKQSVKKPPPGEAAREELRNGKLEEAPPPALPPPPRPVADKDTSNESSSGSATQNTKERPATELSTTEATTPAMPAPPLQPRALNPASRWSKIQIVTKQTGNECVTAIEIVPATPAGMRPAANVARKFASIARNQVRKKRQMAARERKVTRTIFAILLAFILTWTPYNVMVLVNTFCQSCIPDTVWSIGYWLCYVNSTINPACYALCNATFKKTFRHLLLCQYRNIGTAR

Regarding `O=C(NCCN1CCCC1)C1COc2ccccc2O1` (centres undefined), the cell count in test [1] stood at 511. Besides, the inhibition in test [1] was -0.5% (inactive); in test [3] it was -28.7% (inactive); in test [7], 1.21% (inactive); in test [8], 11.8% (inactive). For the same compound, the inhibition of aggregation in test [2] is -4.3% (inactive). Also, the results for the nuclei count in test [2] and in test [3] were 73.8% and 100%, respectively. The values for the fluorescence slope in test [4] and in test [6] were -0.587 (inactive) and 0.0064 (inactive), respectively. The NADPH fluorescence slope in test [5] is -3.1e-05 (inactive).
Take `O=C(O)C1CSC2c3ccccc3C(=O)N12` (centres undefined): the cell count in test [1] amounted to 729. Besides, the inhibition in test [1] is -4.7% (inactive); in test [3] it was -66.8% (inactive); in test [7] it was 11.2% (inactive); in test [8], 19% (inactive). The inhibition of aggregation in test [2] is -3.2% (inactive). Also, the figures for the nuclei count in test [2] and in test [3] were 96.3% and 107%, respectively. The fluorescence slope in test [4] was -0.577 (inactive); in test [6] it was 0.00676 (inactive). Also, in test [5], the NADPH fluorescence slope was -6.7e-06 (inactive).
Turning to `CCCCn1c(SCC(=O)c2ccc3c(c2)OCCO3)nnc1-c1ccco1`, the cell count in test [1] was determined as 528. Also, the inhibition is -12.7% (inactive) in test [1], 15.4% (inactive) in test [3], 6.03% (inactive) in test [7] and 12.4% (inactive) in test [8]. For the same compound, the inhibition of aggregation in test [2] is -5.2% (inactive). Moreover, the nuclei count in test [2] turned out to be 108%; in test [3], 110%. The fluorescence slope in test [4] is -0.483 (inactive); in test [6], 0.00599 (inactive). For the same compound, the NADPH fluorescence slope in test [5] was 0.00011 (inactive).
Take `CCOc1ccc2cc(C#N)c(SCC(=O)N3CCOCC3)nc2c1`: the cell count in test [1] came to 386. In addition, the inhibition in test [1] is 1% (inactive); in test [3], -46.6% (inactive); in test [7], -22.4% (inactive); in test [8], -67% (inactive). Moreover, the inhibition of aggregation in test [2] was 11.7% (inactive). Besides, the nuclei count in test [2] came to 97.9%; in test [3], 90.7%. Moreover, the fluorescence slope is -0.487 (inactive) in test [4] and 0.00448 (inactive) in test [6]. In addition, in test [5], the NADPH fluorescence slope is -2.5e-05 (inactive).
As to `O=C(O)CSc1ccc2ccccc2n1`, the cell count in test [1] stood at 418. For the same compound, the inhibition in test [1] is 3.6% (inactive); in test [3], 15.7% (inactive); in test [7] it was 19% (inactive); in test [8], 23.8% (inactive). The inhibition of aggregation in test [2] is 1.4% (inactive). Also, the nuclei count was determined as 106% in test [2] and 102% in test [3]. The figures for the fluorescence slope in test [4] and in test [6] were -0.525 (inactive) and 0.00444 (inactive), respectively. Further, in test [5], the NADPH fluorescence slope was -3.7e-05 (inactive).
With `COc1nc(N2CCOCC2)nc(-n2cccc2)n1`, in test [1], the cell count is 534. Further, the inhibition in test [1] was -4.1% (inactive); in test [3], 52.3% (inactive); in test [7] it was 2.29% (inactive); in test [8] it was 4.71% (inactive). Further, the inhibition of aggregation in test [2] was 3% (inactive). Moreover, the nuclei count in test [2] was 99.6%; in test [3], 80.1%. In addition, the fluorescence slope in test [4] was -0.547 (inactive); in test [6], 0.00492 (inactive). Further, the NADPH fluorescence slope in test [5] was -7.1e-05 (inactive).
For `Cn1c(Cc2cccs2)nnc1SCC(=O)N1CCc2ccccc21`, the cell count in test [1] is 369. The inhibition in test [1] is -1.8% (inactive); in test [3] it was -67.8% (inactive); in test [7] it was 8.51% (inactive); in test [8], 16.5% (inactive). Besides, the inhibition of aggregation in test [2] was 14.1% (inactive). In addition, the nuclei count in test [2] was 93.4%; in test [3], 93.3%. In addition, the fluorescence slope in test [4] was -0.479 (inactive); in test [6], 0.00472 (inactive). Also, the NADPH fluorescence slope in test [5] was -6.1e-05 (inactive).
For the compound `O=C(CCSc1ccccc1)N1CCN(C(=O)c2ccco2)CC1`, the cell count in test [1] was 462. Moreover, the inhibition in test [1] was -11.1% (inactive); in test [3] it was -29.7% (inactive); in test [7] it was -23.3% (inactive); in test [8], -56% (inactive). The inhibition of aggregation in test [2] was 2% (inactive). Moreover, the values for the nuclei count in test [2] and in test [3] were 102% and 97.1%, respectively. For the same compound, the figures for the fluorescence slope in test [4] and in test [6] were -0.603 (inactive) and 0.0052 (inactive), respectively. The NADPH fluorescence slope in test [5] was -3.1e-05 (inactive).
Take `Cc1ccc(C2C(C#N)=C(N)Oc3cc4c(cc32)OCO4)cc1` (centres undefined): the cell count in test [1] was 373. The inhibition in test [1] is -5.8% (inactive); in test [3], 22.1% (inactive); in test [7] it was 24.6% (inactive); in test [8] it was 45.5% (inactive). In addition, the inhibition of aggregation in test [2] is 32.6% (inactive). Moreover, the values for the nuclei count in test [2] and in test [3] were 69.9% and 104%, respectively. The fluorescence slope in test [4] is -0.541 (inactive); in test [6], 0.00467 (inactive). Further, in test [5], the NADPH fluorescence slope was -3.6e-05 (inactive).
With `CCOC(=O)c1cc(-c2ccc3c(c2)OCO3)nc2onc(C)c12`, the cell count in test [1] was 402. Moreover, the inhibition was 3.7% (inactive) in test [1], -64.2% (inactive) in test [3], -6.27% (inactive) in test [7] and -18.4% (inactive) in test [8]. Moreover, the inhibition of aggregation in test [2] was 21.3% (inactive). Besides, the nuclei count was found to be 64.3% in test [2] and 106% in test [3]. Also, the fluorescence slope in test [4] was -0.00965 (inactive); in test [6], 0.00537 (inactive). In addition, the NADPH fluorescence slope in test [5] was -7.8e-06 (inactive).
For `CC(=O)Nc1cccc(-c2nnc(-c3ccccc3)o2)c1`, the cell count in test [1] amounted to 378. Besides, the inhibition in test [1] is 0.4% (inactive); in test [3], -93.4% (inactive); in test [7], -35.6% (inactive); in test [8] it was -134% (inactive). Besides, the inhibition of aggregation in test [2] is 4.1% (inactive). The nuclei count in test [2] amounted to 105%; in test [3], 136%. In addition, the fluorescence slope in test [4] was -0.582 (inactive); in test [6], 0.00721 (inactive). Also, the NADPH fluorescence slope in test [5] was -3e-05 (inactive).
Take `COC(=O)c1ccccc1S(=O)(=O)N(CCCN1CCOCC1)Cc1cccs1`: in test [1], the cell count stood at 328. In addition, the inhibition is 2.1% (inactive) in test [1], -43.1% (inactive) in test [3], 14% (inactive) in test [7] and 19.2% (inactive) in test [8]. In addition, in test [2], the inhibition of aggregation was 2.9% (inactive). The nuclei count in test [2] worked out at 104%; in test [3], 115%. Also, the fluorescence slope in test [4] was -0.502 (inactive); in test [6], 0.00684 (inactive). Moreover, the NADPH fluorescence slope in test [5] was 1.2e-05 (inactive).
For `Cc1ccc(S(=O)(=O)N[C@@H](C)C(=O)N2CCC(C(=O)N3CCC[C@H]3C(=O)O)CC2)cc1`, the cell count in test [1] is 361. The inhibition in test [1] was 3.6% (inactive); in test [3], -59.3% (inactive); in test [7], 2.84% (inactive); in test [8], 13% (inactive). The inhibition of aggregation in test [2] is -14.8% (inactive). Besides, the nuclei count in test [2] stood at 102%; in test [3], 129%. Besides, the fluorescence slope in test [4] is -0.406 (inactive); in test [6], 0.00591 (inactive). The NADPH fluorescence slope in test [5] was 7.4e-05 (inactive).
Consider `COc1ccc(C2=NOC(C(=O)NCCCN3CCOCC3)C2)cc1` (centres undefined), for which the cell count in test [1] turned out to be 315. For the same compound, the inhibition in test [1] is 3.5% (inactive); in test [3] it was 11.5% (inactive); in test [7] it was 11.7% (inactive); in test [8], 23.1% (inactive). Moreover, in test [2], the inhibition of aggregation is 11.3% (inactive). Further, the results for the nuclei count in test [2] and in test [3] were 86% and 84.7%, respectively. Further, the results for the fluorescence slope in test [4] and in test [6] were -0.554 (inactive) and 0.00417 (inactive), respectively. The NADPH fluorescence slope in test [5] was -0.000122 (inactive).

In general, inhibition refers to the change of the read-out against control, counted positive when it falls.
